Data reported in ChEMBL document CHEMBL1142657, “Imidazolidin-4-one derivatives of primaquine as novel transmission-blocking antimalarials” (J Med Chem, 2005).

Assays:
[1] = system: Culicidae; experiment: Percentage of Plasmodium berghei ANKA infected Anopheles stephensi mosquitos after treatment with the compound at a dosage of 0 umol.1/kg; type: functional
Procedure, shortened: (§1)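 BalbC mice were infected ip with 10⁷ P. berghei ANKA-parasitized erythrocytes. After 4 days, gametocytes and exflagellation were confirmed on Giemsa smears, and mice were randomized into groups of six. Each received a single ip dose (10 or 50 µmol/kg; controls given PBS). 2 h later, anesthetized mice were placed on Anopheles stephensi cages. Read-outs: % mosquitoes with oocysts, and mean oocysts per infected mosquito (SE).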

[2] = system: Culicidae; experiment: Percentage of Plasmodium berghei ANKA infected Anopheles stephensi mosquitos after treatment with the compound at a dosage of 50 umol.1/kg; type: functional; procedure, shortened: as §1
[3] = Mean number of Plasmodium berghei ANKA […] production in Anopheles stephensi mosquito after treatment with the compound at a dosage 0 umol.1/kg; type: functional, Culicidae; procedure, shortened: as §1
[4] = Mean number of Plasmodium berghei ANKA […] production in Anopheles stephensi mosquito after treatment with the compound at a dosage 50 umol.1/kg; type: functional, Culicidae; procedure, shortened: as §1
[5] = system: Culicidae; experiment: Percentage of Plasmodium berghei ANKA infected Anopheles stephensi mosquitos after treatment with the compound at a dosage of 10 umol.1/kg; type: functional; procedure, shortened: as §1
[6] = Mean number of Plasmodium berghei ANKA […] production in Anopheles stephensi mosquito after treatment with the compound at a dosage 10 umol.1/kg; type: functional, Culicidae; procedure, shortened: as §1
[7] = Percent hydrolysis to the corresponding amino acid product 3, in 80% human plasma at 37C after 3 days of treatment with the compound; type: ADME, cell-free; details: 72 h
Procedure, shortened: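 Aliquots were quenched in acetonitrile and centrifuged. Supernatant went to reversed-phase HPLC (pH 4.75 sodium acetate/acetonitrile gradient with triethylamine) for substrate and amino acid product. Reported as % hydrolysis after 3 days.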

[8] = Percent hydrolysis to the corresponding amino acid product 3, in pH 7.4 phosphate buffer at 37C after 3 days of treatment with the compound; type: ADME, Homo sapiens; details: read-out: Hydrolysis
Procedure, shortened: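 Hydrolysis followed in pH 7.4 phosphate saline buffer at 37 °C. Substrate and amino acid product were measured by reversed-phase HPLC (pH 4.75 sodium acetate/acetonitrile gradient with triethylamine). Reported as % conversion after 3 days and as half-life in days.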

SMILES | Hydrolysis [7] [%] | degraded at 72 h [8] [%] | Infectedmosquitoes [1] [%] | Infectedmosquitoes [2] [%] | Activity [3] | Activity [4] | Infectedmosquitoes [5] [%] | Activity [6]
COc1cc(NC(C)CCCN2C(=O)CNC23CCCCC3)c2ncccc2c1 (stereo not drawn) | – | – | 65 | 0 | 105 | 0 | 25 | 7.4
COc1cc(NC(C)CCCN2C(=O)[C@H](Cc3ccccc3)NC23CCCCCC3)c2ncccc2c1 (stereo partly drawn) | – | 10 | – | 0 | 120 | 0 | 90 | 78.9
COc1cc(NC(C)CCCN2C(=O)[C@H](Cc3ccccc3)NC23CCCCC3)c2ncccc2c1 (stereo partly drawn) | – | – | – | 0 | 83.2 | 0 | 83 | 71
COc1cc(NC(C)CCCN)c2ncccc2c1 (stereo not drawn) [PRIMAQUINE] | – | – | 0 | 50 | 83.2 | 0 | 10 | 2.6
COc1cc(NC(C)CCCN2C(=O)[C@H](C(C)C)NC23CCCCCC3)c2ncccc2c1 (stereo partly drawn) | – | – | – | – | 120 | – | 65 | 17.7
COc1cc(NC(C)CCCN2C(=O)[C@H](C(C)C)NC2(C)C)c2ncccc2c1 (stereo partly drawn) | – | – | – | 5 | 105 | 0.9 | 25 | 5

Second part, led by results:

Hydrolysis [7] [%] | degraded at 72 h [8] [%] | SMILES | Infectedmosquitoes [1] [%] | Infectedmosquitoes [2] [%] | Activity [3] | Activity [4] | Infectedmosquitoes [5] [%] | Activity [6]
9 | – | COc1cc(NC(C)CCCN2C(=O)[C@H](C)NC23CCCCC3)c2ncccc2c1 (stereo partly drawn) | – | 0 | 83.2 | 0 | 20 | 0.8
5 | – | COc1cc(NC(C)CCCN2C(=O)[C@H](C(C)C)NC23CCCC3)c2ncccc2c1 (stereo partly drawn) | – | 15 | 51 | 0.5 | 35 | 4.2
– | 8 | COc1cc(NC(C)CCCN2C(=O)[C@H](C(C)C)NC23CCCCC3)c2ncccc2c1 (stereo partly drawn) | – | 25 | 51 | 0.4 | 85 | 61.1
3 | – | COc1cc(NC(C)CCCN2C(=O)[C@H](Cc3ccccc3)NC23CCCC3)c2ncccc2c1 (stereo partly drawn) | – | 0 | 66.1 | 0 | 65 | 51.6
16 | – | COc1cc(NC(C)CCCN2C(=O)CNC2(C)C)c2ncccc2c1 (stereo not drawn) | – | 0 | 105 | 0 | 21 | 6.1
– | 6 | COc1cc(NC(C)CCCN2C(=O)[C@H](Cc3ccccc3)NC2(C)C)c2ncccc2c1 (stereo partly drawn) | – | 0 | 66.1 | 0 | 76 | 61.2
– | 10 | COc1cc(NC(C)CCCN2C(=O)[C@H](CC(C)C)NC2(C)C)c2ncccc2c1 (stereo partly drawn) | – | 20 | 120 | 1 | 30 | 13.7
